Experiment [1] deals with Mycolicibacterium smegmatis. Description: Antitubercular activity against Mycobacterium smegmatis ATCC 35797 after 48 hrs by agar dilution method. The experiment is classed as functional. The settings on record: ATCC 35797, 48 h. The gist of the method:
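MIC by agar dilution, NCCLS-like protocol. A 1 mg/ml DMSO stock is diluted in 10% molten agar to 200 µg/ml, then 100, 50, 25, 12.5, 6.25 down to 0.625 µg/ml. Plates are 3–4 mm deep. Overnight Mueller–Hinton cultures are diluted 1:100 and streaked radially. Incubation is 35 °C for 48 h. The control is DMSO in medium.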

Experiment [2] deals with Mycobacterium intracellulare. Put plainly: Antitubercular activity against Mycobacterium intracellular ATCC 35743 after 48 hrs by agar dilution method. The experiment is classed as functional. The settings on record: ATCC 35743, 48 h. The gist of the method:
(§1)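 Agar dilution MIC method. Compounds were dissolved in DMSO at 1 mg/ml and mixed into molten agar at 200 µg/ml. Active compounds were further diluted through 100, 50, 25, 12.5 and 6.25 down to 0.625 µg/ml. Plates had 3–4 mm agar depth. Inocula were overnight Mueller–Hinton broth cultures diluted 1:100 and radially streaked, then incubated 35 °C for 48 h. Isoniazid was the reference; drug-free and DMSO controls were included.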
(In general: Agar dilution tests growth on a series of plates holding different concentrations.)

Experiment [3] relates to Mycobacterium xenopi. Description: Antitubercular activity against Mycobacterium xenopi ATCC 14470 at 200 ug/ml after 48 hrs by agar dilution method. The experiment is classed as functional, organism-based. The gist of the method:
(§2)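 Agar dilution screen. Compounds are dissolved in DMSO at 1 mg/ml stock and mixed into 10% molten agar to 200 µg/ml. Plates are poured 3–4 mm deep. Overnight Mueller–Hinton broth cultures are diluted 1:100 and streaked radially. Plates are incubated at 35 °C for 48 h. Controls are strain with DMSO and medium only.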

For experiment [4], the system named is Mycobacteroides chelonae. Put plainly: Antitubercular activity against Mycobacterium chelonae ATCC 35751 at 200 ug/ml after 48 hrs by agar dilution method. The experiment is classed as functional, organism-based. The gist of the method: as §2
The subject of experiment [5] is Mycolicibacterium smegmatis. Description: Antitubercular activity against Mycobacterium smegmatis ATCC 35797 at 200 ug/ml after 48 hrs by agar dilution method. It is filed as functional, organism-based. The procedure, abridged:
as §1

For experiment [6], the system named is Mycobacteroides chelonae. Description: Antitubercular activity against Mycobacterium chelonae ATCC 35751 after 48 hrs by agar dilution method. The experiment is classed as functional. The settings on record: ATCC 35751, 48 h. The procedure, abridged:
as §1

The subject of experiment [7] is Mycobacterium xenopi. Description: Antitubercular activity against Mycobacterium xenopi ATCC 14470 after 48 hrs by agar dilution method. The settings on record: ATCC 14470, 48 h. It is filed as functional. The gist of the method:
as §1

Experiment [8] has as its system Mycobacterium intracellulare. Put plainly: Ratio of compound MIC to isoniazid MIC for Mycobacterium intracellular ATCC 35743. The experiment is classed as functional.
Experiment [9] concerns Mycolicibacterium smegmatis. Description: Ratio of compound MIC to isoniazid MIC for Mycobacterium smegmatis ATCC 35797. The experiment is classed as functional.
Experiment [10] has as its system Mycobacterium xenopi. Description: Ratio of compound MIC to isoniazid MIC for Mycobacterium xenopi ATCC 14470. The experiment is classed as functional.
Experiment [11] relates to Mycobacteroides chelonae. Put plainly: Ratio of compound MIC to isoniazid MIC for Mycobacterium chelonae ATCC 35751. It is filed as functional.
In experiment [12] the test system is Mycobacterium intracellulare. Put plainly: Antitubercular activity against Mycobacterium intracellular ATCC 35743 at 200 ug/ml after 48 hrs by agar dilution method. It is filed as functional, organism-based. The gist of the method:
as §2

Values after ≈ are worked out from the molar mass of the structure shown. Active and inactive are the calls of the source. The rule behind the calls is not given here.

For orientation: MIC means the lowest concentration found to suppress growth.

Regarding `CCn1cc(C(=O)N/N=C2\C(=O)N(C)c3ccccc32)c(=O)c2ccc(C)nc21`, the MIC in [1] and in [2] was 200 µg/mL (≈ 514 µM) each time. The MIC result in experiment [3] and in experiment [4] was “inactive” throughout.

Take `CCn1cc(C(=O)N/N=C2\C(=O)N(C)c3ccc(Br)cc32)c(=O)c2ccc(C)nc21`: the MIC entry in experiment [5] was “inactive”.

For the molecule `C=CCN1C(=O)/C(=N\NC(=O)c2cn(CC)c3nc(C)ccc3c2=O)c2ccccc21`, the MIC entry in [5] was “inactive”.

For the molecule `CCN(CC)CN1C(=O)/C(=N\NC(=O)c2cn(CC)c3nc(C)ccc3c2=O)c2cc(Br)ccc21`, in [5], the MIC result was “inactive”.

In the case of `CCCN1C(=O)/C(=N\NC(=O)c2cn(CC)c3nc(C)ccc3c2=O)c2cc(Br)ccc21`, in experiment [5], the MIC result was “inactive”.

In the case of `CCn1cc(C(=O)N/N=C2\C(=O)N(Cc3ccccc3)c3ccccc32)c(=O)c2ccc(C)nc21`, the MIC in experiment [1], in [2], in [6] and in experiment [7] was 0.625 µg/mL (≈ 1.34 µM) in each case. Further, the Ratio in [8], in [9], in experiment [10] and in experiment [11] was 20 throughout.

`CCn1cc(C(=O)N/N=C2\C(=O)N(CN3CCN(C)CC3)c3ccccc32)c(=O)c2ccc(C)nc21`: in [5], the MIC entry is “inactive”.

Regarding `CCN1C(=O)/C(=N\NC(=O)c2cn(CC)c3nc(C)ccc3c2=O)c2cc(Br)ccc21`, the MIC in experiment [1], in experiment [2] and in experiment [7] was 100 µg/mL (≈ 207 µM) each time. Further, the MIC result in [4] was “inactive”.

The molecule `CCn1cc(C(=O)N/N=C2\C(=O)Nc3ccc(Br)cc32)c(=O)c2ccc(C)nc21` yielded an MIC in [1] of 200 µg/mL (≈ 440 µM). For the same molecule, the MIC result in [12], in experiment [3] and in experiment [4] was “inactive” each time.

Take `C=CCN1C(=O)/C(=N\NC(=O)c2cn(CC)c3nc(C)ccc3c2=O)c2cc(Br)ccc21`: the MIC result in experiment [5] was “inactive”.

With `CCn1cc(C(=O)N/N=C2\C(=O)N(Cc3ccccc3)c3ccc(Br)cc32)c(=O)c2ccc(C)nc21`, the minimum inhibitory concentration (MIC) in experiment [1], in experiment [2], in experiment [6] and in experiment [7] was 50 µg/mL (≈ 91.8 µM) each time.

Turning to `CCN(CC)CN1C(=O)/C(=N\NC(=O)c2cn(CC)c3nc(C)ccc3c2=O)c2ccccc21`, the MIC result in [5] is “inactive”.

In the case of `NNC(=O)c1ccncc1` [ISONIAZID], the minimum inhibitory concentration (MIC) in experiment [1], in [2], in experiment [6] and in [7] was 12.5 µg/mL (≈ 91.1 µM) each time.

With `CCN1C(=O)/C(=N\NC(=O)c2cn(CC)c3nc(C)ccc3c2=O)c2ccccc21`, the minimal inhibitory concentration (MIC) in experiment [1], in experiment [2], in experiment [6] and in [7] was 200 µg/mL (≈ 496 µM) throughout.

For `CCCN1C(=O)/C(=N\NC(=O)c2cn(CC)c3nc(C)ccc3c2=O)c2ccccc21`, the MIC entry in experiment [5] was “inactive”.

For `CCn1cc(C(=O)N/N=C2\C(=O)Nc3ccccc32)c(=O)c2ccc(C)nc21`, the MIC in experiment [1] is 100 µg/mL (≈ 266 µM). Moreover, the MIC result in [12], in experiment [3] and in experiment [4] was “inactive” each time.

Source of the values: ChEMBL document CHEMBL1250489, “Schiff bases of indoline-2,3-dione (isatin) derivatives and nalidixic acid carbohydrazide, synthesis, antitubercular activity and pharmacophoric model building” (2010).
